Assay results as given in ChEMBL document CHEMBL4680086, “Antiangiogenic Effect of (±)-Haloperidol Metabolite II Valproate Ester [(±)-MRJF22] in Human Microvascular Retinal Endothelial Cells” (J Med Chem, 2016).
Converted amounts (≈) assume the structure as drawn. Blank lines part the entries; values can stand above or below the compound they belong to. The source made the active and inactive calls. The calls are words filed in the database; no cut-off is given here.

What was measured:
[1] = Cytotoxicity in HREC assessed as reduction in cell viability incubated for 24 hrs by MTT assay; assay type: functional; conditions: Homo sapiens
How it was run: (§1)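 HREC viability measured by MTT test after compound exposure for 24, 48, 72 or 96 h, with concentrations up to 200 μM.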

[2] = target: Histone deacetylase (Homo sapiens) (UniProt Q13547+O15379+Q9UBN7+Q92769+Q9UQL6+Q8WUI4+Q9BY41+Q96DB2+P56524+Q9UKV0+Q969S8); assay: Inhibition of HDAC in human HeLa cell extracts at 5 uM using fluorescently labeled HDAC substrate
[3] = Cytotoxicity in HREC assessed as reduction in cell viability at 5 uM incubated for 72 hrs by MTT assay; assay type: functional, Homo sapiens; how it was run: as §1
[4] = Stability in pH 1.3 buffer by HPLC analysis; assay type: physicochemical
How it was run: (§2)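 Chemical stability was tested at 37 °C in aqueous buffer at pH 1.3 (non-enzymatic simulated gastric fluid) or pH 7.4.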

[5] = target: Sigma non-opioid intracellular receptor 1 (Cavia porcellus, UniProt Q60492); assay: Displacement of [3H]-pentazocine from sigma1 receptor in guinea pig brain membranes by scintillation counting; assay type: cell membranes, Cell membrane
Sigma non-opioid intracellular receptor 1, sequence (Q60492 whole entry): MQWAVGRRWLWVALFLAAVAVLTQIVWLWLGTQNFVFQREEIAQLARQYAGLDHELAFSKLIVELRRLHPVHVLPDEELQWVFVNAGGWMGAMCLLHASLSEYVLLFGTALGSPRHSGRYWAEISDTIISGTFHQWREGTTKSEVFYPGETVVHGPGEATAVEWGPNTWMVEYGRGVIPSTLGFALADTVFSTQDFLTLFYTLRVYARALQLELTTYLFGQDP

[6] = Cytotoxicity in HREC assessed as reduction in cell viability at 5 uM incubated for 72 hrs in presence of 1 uM sigma2 receptor antagonist AC927 by MTT assay; assay type: functional, Homo sapiens
How it was run: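 HRECs co-incubated with compound and the σ2 ligand AC927 (1 μM) for 72 h. Cell viability read by MTT test.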

[7] = Suppression of VEGF-A-induced pro-angiogenesis in HREC assessed as alive cell number count at 5 uM incubated for 72 hrs by Trypan blue dye exclusion assay (reference value: 42%); assay type: functional, Homo sapiens
[8] = Suppression of VEGF-A-induced pro-angiogenesis in HREC assessed as alive cell number count at 5 uM incubated for 24 hrs by Trypan blue dye exclusion assay (reference value: 52%); assay type: functional, Homo sapiens
[9] = system: HREC; assay: Suppression of VEGF-A-induced cell migration in HREC assessed as effect on crossing cells count at 5 uM incubated for 24 to 72 hrs in presence of 1 to 2 uM sigma1 selective agonist (+)-pentazocine by wound healing assay; assay type: functional; conditions: Homo sapiens, time 24-72 hrs
How it was run: (§3)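 A scratch wound was made in a confluent HREC monolayer, which was then kept in 1% FBS medium, either basal or with VEGF-A 80 ng/mL. (+)-Pentazocine (1 or 2 μM) was added where indicated. Wound-edge cell advancement was scored as a percentage at 24 and 72 h after the scratch.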

[10] = Stability in human plasma assessed as compound hydrolysis at 37 degC by HPLC analysis; assay type: ADME, cell-free
How it was run: (§4)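 Compound was incubated in rat or human plasma, and ester hydrolysis was followed. The rate was expressed as the observed rate constant kobs.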

[11] = system: HREC; assay: Suppression of VEGF-A-induced angiogenesis in HREC assessed as reduction of the ramification number at 5 uM incubated for 24 hrs in presence of 2 uM sigma2 selective antagonist AC927 by Matrigel based tube formation assay; assay type: functional, tissue-based; conditions: Homo sapiens
How it was run: (§5)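 HREC were plated on Matrigel with VEGF-A stimulation. Emerging branch points (ramifications) from cell bodies were counted by phase-contrast imaging.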

[12] = Stability in pH 7.4 buffer by HPLC analysis; assay type: physicochemical; how it was run: as §2
[13] = system: HREC; assay: Effect on cell migration of in HREC at 5 uM incubated for 24 to 72 hrs by wound healing assay; assay type: functional; conditions: Homo sapiens, time 24-72 hrs; how it was run: as §3
[14] = target: D(3) dopamine receptor (Rattus norvegicus, UniProt P19020); assay: Displacement of [3H]-7-OH-DPAT from DRD3 in rat olfactory tubercle by scintillation counting; assay type: tissue-based
D(3) dopamine receptor, sequence (P19020 whole entry): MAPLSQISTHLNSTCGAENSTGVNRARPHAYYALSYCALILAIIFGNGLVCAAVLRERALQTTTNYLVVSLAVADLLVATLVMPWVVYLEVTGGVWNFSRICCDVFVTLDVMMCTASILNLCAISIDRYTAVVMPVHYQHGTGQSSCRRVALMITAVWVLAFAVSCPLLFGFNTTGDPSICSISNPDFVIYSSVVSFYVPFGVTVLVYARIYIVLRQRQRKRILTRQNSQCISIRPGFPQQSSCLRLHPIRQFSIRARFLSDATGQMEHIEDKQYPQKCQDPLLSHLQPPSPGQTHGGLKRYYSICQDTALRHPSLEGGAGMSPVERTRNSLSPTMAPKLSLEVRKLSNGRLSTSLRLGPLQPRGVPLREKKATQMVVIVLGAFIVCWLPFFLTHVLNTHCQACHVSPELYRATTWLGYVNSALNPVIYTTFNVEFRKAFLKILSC

[15] = Stability in rat plasma assessed as compound hydrolysis at 37 degC by HPLC analysis; assay type: ADME, cell-free; how it was run: as §4
[16] = (§6) Suppression of VEGF-A-induced angiogenesis in HREC assessed as reduction of the ramification number at 5 uM incubated for 24 hrs by Matrigel based tube formation assay; assay type: functional, Homo sapiens; design: scale not given: the % may be the effect or the level left
How it was run: (§7)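 HRECs plated on Matrigel in the presence of VEGF-A. Emerging branch points (ramification number) from tube formation were quantified by phase-contrast imaging.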

[17] = (§8) Suppression of VEGF-A-induced cell migration in HREC assessed as crossing cells count at 5 uM incubated for 24 hrs by wound healing assay (reference value: 63%); assay type: functional, Homo sapiens
[18] = Cytotoxicity in HREC assessed as reduction in cell viability incubated for 96 hrs by MTT assay; assay type: functional; conditions: Homo sapiens
How it was run: (§9)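 HREC were exposed to the test agent for 24, 48, 72 or 96 h. Viability was measured by MTT, and IC50 values were derived for each time point.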

[19] = system: HREC; assay: Suppression of VEGF-A-induced angiogenesis in HREC assessed as reduction of the ramification number at 5 uM incubated for 24 hrs in presence of 2 uM sigma1 selective agonist (+)-pentazocine by Matrigel based tube formation assay; assay type: functional, tissue-based; conditions: Homo sapiens; how it was run: as §5
[20] = Solubility in water incubated for 1 hr by HPLC analysis; assay type: physicochemical
[21] = Cytotoxicity in HREC assessed as reduction in cell viability incubated for 48 hrs by MTT assay; assay type: functional; conditions: Homo sapiens; how it was run: as §9
[22] = system: HREC; assay: Suppression of VEGF-A-induced cell migration in HREC assessed as effect on crossing cells count at 5 uM incubated for 24 to 72 hrs in presence of 1 to 2 uM sigma2 receptor antagonist AC927 by wound healing assay; assay type: functional; conditions: Homo sapiens, time 24-72 hrs
[23] = Cytotoxicity in HREC assessed as reduction in cell viability at 5 uM incubated for 24 hrs by MTT assay; assay type: functional, Homo sapiens; how it was run: as §1
[24] = Displacement of [3H]-DTG from sigma2 receptor in guinea pig brain membranes by scintillation counting; assay type: cell membranes, Cavia porcellus, Cell membrane
[25] = target: D(2) dopamine receptor (Rattus norvegicus, UniProt P61169); assay: Displacement of [3H]-spiperone from DRD2 in rat striatum by scintillation counting; assay type: tissue-based
D(2) dopamine receptor, sequence (P61169 whole entry): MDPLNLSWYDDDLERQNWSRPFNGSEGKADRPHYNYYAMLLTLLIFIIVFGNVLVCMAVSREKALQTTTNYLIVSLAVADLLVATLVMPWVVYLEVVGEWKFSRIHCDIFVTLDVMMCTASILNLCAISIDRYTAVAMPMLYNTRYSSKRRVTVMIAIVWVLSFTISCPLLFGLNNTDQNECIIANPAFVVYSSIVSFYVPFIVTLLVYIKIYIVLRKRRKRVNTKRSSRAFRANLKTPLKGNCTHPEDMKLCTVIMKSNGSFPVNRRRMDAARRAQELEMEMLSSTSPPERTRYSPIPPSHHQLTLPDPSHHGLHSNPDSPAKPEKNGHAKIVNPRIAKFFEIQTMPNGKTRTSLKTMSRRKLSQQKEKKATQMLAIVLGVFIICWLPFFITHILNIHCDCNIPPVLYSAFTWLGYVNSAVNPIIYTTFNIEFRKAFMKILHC

[26] = system: HREC; assay: Cytotoxicity in HREC assessed as reduction in cell viability at 5 uM incubated for 72 hrs in presence of 1 uM sigma1 selective agonist (+)-pentazocine by MTT assay; assay type: functional; conditions: Homo sapiens
How it was run: (§10)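 HREC were co-incubated for 72 h with the test agent plus either the σ1 agonist (+)-pentazocine (1 μM) or the σ2 ligand AC927 (1 μM). Viability was read by MTT test.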

[27] = Cytotoxicity in HREC assessed as reduction in cell viability incubated for 72 hrs by MTT assay; assay type: functional; conditions: Homo sapiens; how it was run: as §9
[28] = (§11) Suppression of VEGF-A-induced cell migration in HREC assessed as crossing cells count at 5 uM incubated for 72 hrs by wound healing assay (reference value: 26%); assay type: functional, Homo sapiens
[29] = (§12) Cytotoxicity in HREC assessed as reduction in cell counts at 5 uM incubated for 24 hrs under basal conditions by Trypan blue dye exclusion assay; assay type: functional, Homo sapiens; design: scale not given: the % may be the effect or the level left
How it was run: (§13)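 HRECs grown in medium with 1% FBS under basal conditions, no VEGF-A. Exposure 24 or 72 h. Read-out is the count of live cells excluding dye in a Trypan blue exclusion test.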

[30] = (§14) Cytotoxicity in HREC assessed as reduction in cell counts at 5 uM incubated for 72 hrs under basal conditions by Trypan blue dye exclusion assay; assay type: functional, Homo sapiens; design: scale not given: the % may be the effect or the level left; how it was run: as §13
[31] = system: HREC; assay: Cytotoxicity in HREC assessed as reduction in cell viability at 20 uM incubated for 72 hrs in presence of 1 uM sigma2 receptor antagonist AC927 by MTT assay; assay type: functional; conditions: Homo sapiens; how it was run: as §10
[32] = system: HREC; assay: as §8; assay type: functional; conditions: Homo sapiens
[33] = Cytotoxicity in HREC assessed as reduction in cell viability at 200 uM incubated for 24 hrs by MTT assay; assay type: functional, Homo sapiens; how it was run: as §1
[34] = system: HREC; assay: Cytotoxicity in HREC assessed as reduction in cell viability by MTT assay; assay type: functional; conditions: Homo sapiens, TDE = time-dependent effect; how it was run: as §9
[35] = Cytotoxicity in HREC assessed as reduction in cell viability at 20 uM incubated for 72 hrs by MTT assay; assay type: functional, Homo sapiens; how it was run: as §1
[36] = system: HREC; assay: as §11; assay type: functional; conditions: Homo sapiens
[37] = system: HREC; assay: as §12; assay type: functional; conditions: Homo sapiens; how it was run: as §13
[38] = system: HREC; assay: as §14; assay type: functional; conditions: Homo sapiens; how it was run: as §13
[39] = system: HREC; assay: Cytotoxicity in HREC assessed as reduction in cell viability at 20 uM incubated for 72 hrs in presence of 1 uM sigma1 selective agonist (+)-pentazocine by MTT assay; assay type: functional; conditions: Homo sapiens; how it was run: as §10
[40] = system: HREC; assay: as §6; assay type: functional; conditions: Homo sapiens; how it was run: as §7
[41] = system: HREC; assay: Suppression of VEGF-A-induced cell migration in HREC assessed as effect on crossing cells count at 2 uM incubated for 24 to 72 hrs by wound healing assay; assay type: functional; conditions: Homo sapiens, time 24-72 hrs
[42] = system: HREC; assay: Effect on cell migration of in HREC at 2 uM incubated for 24 to 72 hrs by wound healing assay; assay type: functional; conditions: Homo sapiens, time 24-72 hrs

Structure (SMILES): CCCC(CCC)C(=O)OC(CCCN1CCC(O)(c2ccc(Cl)cc2)CC1)c1ccc(F)cc1 (racemic)
IC50 ([1]; read-out: IC50): 10.5 µM | IC50 ([1]; read-out: pIC50 (converted)): 10.5 µM | inhibition [2]: inactive | Activity [3]: 25% | half-life [4]: 129 h | Ki [5]: 0.013 µM | Activity [6]: 18% | Activity [7]: 30% | Activity [8]: 28% | Activity [9]: inactive | Stabilty [10]: Stable | Activity [11]: Active | half-life [12]: 134 h | Activity [13]: inactive | Ki [14]: > 5 µM | Stabilty [15]: Unstable | Activity [16]: 67% | Activity [17]: 55% | IC50 ([18]; read-out: IC50): 10.6 µM | IC50 ([18]; read-out: pIC50 (converted)): 10.6 µM | Activity [19]: inactive | solubility at 1 h [20]: 1400 µg/mL (≈ 2780 µM) | IC50 ([21]; read-out: IC50): 11.1 µM | IC50 ([21]; read-out: pIC50 (converted)): 11.1 µM | Activity [22]: Active | Activity [23]: 28% | Ki [24]: 0.124 µM | Ki [25]: > 5 µM | Activity [26]: inactive | IC50 ([27]; read-out: IC50): 10.1 µM | IC50 ([27]; read-out: pIC50 (converted)): 10.1 µM | Activity [28]: 24% | Activity [29]: 32% | Activity [30]: 52%

Structure (SMILES): OC(CCCN1CCC(O)(c2ccc(Cl)cc2)CC1)c1ccc(F)cc1 (racemic) [HYDROXYHALOPERIDOL]
IC50 ([1]; read-out: IC50): > 200 µM | Activity [31]: inactive | Activity [13]: inactive | Ki [14]: 1.02 µM | Activity [32]: inactive | Activity [33]: <50% | IC50 ([18]; read-out: IC50): 56.6 µM | IC50 ([18]; read-out: pIC50 (converted)): 56.6 µM | IC50 ([21]; read-out: IC50): 128 µM | IC50 ([21]; read-out: pIC50 (converted)): 128 µM | Activity [34]: Tde | Ki [24]: 0.0024 µM | Activity [35]: 29% | IC50 ([27]; read-out: IC50): 68.7 µM | IC50 ([27]; read-out: pIC50 (converted)): 68.7 µM | Activity [36]: inactive | Activity [37]: inactive | Activity [38]: inactive | Activity [39]: inactive

Structure (SMILES): O=C(CCCN1CCC(O)(c2ccc(Cl)cc2)CC1)c1ccc(F)cc1 [HALOPERIDOL]
Activity [40]: inactive | IC50 ([18]; read-out: IC50): 2.28 µM | IC50 ([18]; read-out: pIC50 (converted)): 2.29 µM | Activity [41]: inactive | Activity [42]: inactive

Ki [5]: > 10 µM | Ki [24]: > 10 µM
Structure (SMILES): CCCC(CCC)C(=O)O [VALPROIC ACID]
IC50 ([1]; read-out: IC50): 1220 µM | IC50 ([1]; read-out: pIC50 (converted)): 1220 µM | Activity [13]: inactive | Activity [32]: inactive | IC50 ([18]; read-out: IC50): 1480 µM | IC50 ([18]; read-out: pIC50 (converted)): 1480 µM | IC50 ([21]; read-out: IC50): 1450 µM | IC50 ([21]; read-out: pIC50 (converted)): 1450 µM | IC50 ([27]; read-out: IC50): 1390 µM | IC50 ([27]; read-out: pIC50 (converted)): 1390 µM | Activity [36]: inactive | Activity [37]: inactive | Activity [38]: inactive
